From PubChem
PLK1 kinase inh: PLK1 (human) kinase inhibition; inhibition, % at 10 µM; recombinant PLK1 kinase, TR-FRET peptide phosphorylation; hit rate 0.53% among 97,000; AID 619; P53350;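 active = inhibition of 50% or more in the single-concentration screen; inactive = inhibition below 50%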;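 note: 0% = DMSO max control and 100% = H-89 dihydrochloride min control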
Target sequence (P53350 whole entry, looked up): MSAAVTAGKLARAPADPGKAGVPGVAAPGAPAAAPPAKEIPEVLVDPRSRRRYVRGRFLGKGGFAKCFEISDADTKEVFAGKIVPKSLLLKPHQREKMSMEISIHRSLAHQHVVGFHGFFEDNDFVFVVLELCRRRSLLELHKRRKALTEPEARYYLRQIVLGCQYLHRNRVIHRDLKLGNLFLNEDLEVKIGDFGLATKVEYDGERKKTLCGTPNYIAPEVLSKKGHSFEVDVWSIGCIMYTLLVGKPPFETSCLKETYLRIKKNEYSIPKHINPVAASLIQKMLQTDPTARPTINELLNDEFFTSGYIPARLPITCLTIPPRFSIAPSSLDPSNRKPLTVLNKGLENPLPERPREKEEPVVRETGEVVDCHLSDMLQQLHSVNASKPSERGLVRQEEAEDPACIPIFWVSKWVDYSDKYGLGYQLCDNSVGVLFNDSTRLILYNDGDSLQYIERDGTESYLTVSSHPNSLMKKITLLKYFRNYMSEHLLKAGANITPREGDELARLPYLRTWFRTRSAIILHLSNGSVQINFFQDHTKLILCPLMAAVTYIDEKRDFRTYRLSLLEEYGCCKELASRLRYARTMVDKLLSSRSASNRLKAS
EphB4 ephrin blk: antagonists of human EphB4-ephrin-B2 interaction; EphB4 LBD / TNYL-RAW-Alexa532 peptide, fluorescence polarization; hit rate 0.15% among 97,000; AID 720; inhibition, % at 7 µM;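 active = inhibition above the screen-wide mean inhibition plus 3 SD, cut at about 15% in these data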;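 note: 0% = DMSO wells and 100% = excess unlabeled TNYL-RAW peptide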
HIV Rev-RRE inh: HIV Rev-RRE protein-RNA interaction inhibition; P05866; Rev peptide-RRE RNA binding, FRET; inhibition, % at 8 µM; hit rate 0.79% among 97,000; AID 704;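 active = inhibition above the screen-wide mean plus 3 SD, cut at about 35% in these data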;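 note: 0% = median DMSO wells and 100% = median Neomycin B control wells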
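Probe or stimulus: fluorescein-Rev peptide as binding partner; assay system: Cy5-tagged RRE RNA duplex with fluorescein-tagged Rev peptide; timing: 5 min compound–RNA preincubation, then 15 min with peptide, 25 °C; medium: HEPES pH 7.5 buffer with KCl, MgCl2, NaCl and EDTA; signal: fluorescein-to-Cy5 FRET, 480 nm excitation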
DAT uptake mod: human DAT dopamine uptake with cocaine, either direction | Q01959 | hit rate 1.3% among 110,000 | LLC-PK1 hDAT cells, [14C]-dopamine uptake with cocaine IC80; actives deviate in either direction | B-score at 10 µM | AID 449768;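 active = Z score or B-score, a plate-position-corrected score, falls beyond the plate's 99.7% confidence bounds, in either direction; inactive = both scores lie inside the 99.7% bounds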;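 note: scored against the spread of the other compound wells on the same plate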
Plk1 PBD FP: inhibitors of human Plk1 polo box domain binding. P53350. Plk1 PBD phosphopeptide binding, fluorescence polarization. inhibition, %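 (tested at about 20 µM)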. hit rate 0.13% among 97,000. AID 693; in the data active = inhibition above about 34%, passing the limit was not always enough
FAK inh: blocks human focal adhesion kinase activity | biochemical FAK kinase activity assay | inhibition, %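 (tested at 7 µM)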 | hit rate 0.84% among 97,000 | AID 727; in the data active = inhibition above about 19%;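 note: 0% = DMSO and 100% = reference compound high control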
Starred values were filed as active, the others as inactive; [ ] = dose if it differs, or a comment. Compounds with a hit are over-represented: about 3.2% of the library has one in this group of screens.

Screening CCN(CC)S(=O)(=O)c1csc(C(=O)NCc2ccccc2)c1 returned PLK1 kinase inh -4, EphB4 ephrin blk 0, HIV Rev-RRE inh -6, DAT uptake mod 2.6*, Plk1 PBD FP 11 and FAK inh -1.
`O=C(CN(Cc1ccccc1)C(=O)CSc1nnc(COc2ccccc2)o1)NC1CCCC1` gave PLK1 kinase inh -9, EphB4 ephrin blk -2, HIV Rev-RRE inh 5, DAT uptake mod -0.35, Plk1 PBD FP -18 and FAK inh 0.
CCCNC(=O)C(Cc1ccccc1)NS(=O)(=O)c1ccc2c(c1)CCC(=O)N2 (stereo unspecified) was read as PLK1 kinase inh 1, EphB4 ephrin blk 2, HIV Rev-RRE inh 10, DAT uptake mod -2.2*, Plk1 PBD FP 20 and FAK inh -2.
For CCOC(=O)c1c(C)n(C)c2ccc(OCC(O)Cn3nc(C)c(Br)c3C)cc12 (stereo unspecified) the results were PLK1 kinase inh -3, EphB4 ephrin blk 3, HIV Rev-RRE inh 10, DAT uptake mod -8.5*, Plk1 PBD FP -6 and FAK inh -3.
Screening COCC(=O)Nc1cc([N+](=O)[O-])ccc1C returned PLK1 kinase inh -18, EphB4 ephrin blk 6, HIV Rev-RRE inh 2, DAT uptake mod 0.61, Plk1 PBD FP 44 and FAK inh -3.
COc1ccc(OC)c(C2C3CN(C(C)C)CC=C3C(C#N)=C(N)C2(C#N)C#N)c1 (stereo unspecified) was read as PLK1 kinase inh -7, EphB4 ephrin blk 4, HIV Rev-RRE inh 82*, DAT uptake mod -1.5, Plk1 PBD FP -36 and FAK inh 1.
For CCN1C(=O)N[C@H](c2ccccc2)C(C(C)=O)=C1C the results were DAT uptake mod -0.56.
Screening COC(=O)CSc1nc2ccc(C)cc2[nH]1 returned PLK1 kinase inh -1, EphB4 ephrin blk -3, HIV Rev-RRE inh 0, DAT uptake mod 0.039, Plk1 PBD FP -9 and FAK inh -4.
Screening CCOC(=O)C1=C(CSc2nc(-c3ccccc3)ccc2C#N)OC(N)=C(C#N)C1c1ccccc1 (stereo unspecified) returned PLK1 kinase inh -7, EphB4 ephrin blk -4, HIV Rev-RRE inh 27, DAT uptake mod -0.35, Plk1 PBD FP -9 and FAK inh 1.
For C/C(N)=C(/C#N)C(=O)COC(=O)CC12CC3CC(CC(C3)C1)C2 the results were PLK1 kinase inh -37, EphB4 ephrin blk 0, HIV Rev-RRE inh 21, DAT uptake mod -0.055, Plk1 PBD FP -16 and FAK inh -2.
Screening N#CC1=C(N)C(C#N)(C#N)[C@H](c2c(F)cccc2F)[C@H]2CC3(CC=C12)OCCO3 returned PLK1 kinase inh -8, EphB4 ephrin blk -1, HIV Rev-RRE inh 56*, DAT uptake mod -0.025, Plk1 PBD FP 0 and FAK inh -1.
CCCN1C(=O)/C(=C/c2ccc(N3CCCC3)c(C)c2)NC1=S was read as PLK1 kinase inh -57, EphB4 ephrin blk 3, HIV Rev-RRE inh 139*[fluorescence artefact?], DAT uptake mod 0.025, Plk1 PBD FP -231 and FAK inh 0.
`CC(NC(=S)Nc1ccc(F)cc1)C(c1cccs1)N1CCOCC1` (stereo unspecified) gave DAT uptake mod -0.95.
For O=C(CCCc1ccccc1)NCCN1CCOCC1 the results were PLK1 kinase inh -10, EphB4 ephrin blk 3, HIV Rev-RRE inh 3, DAT uptake mod -0.64, Plk1 PBD FP 12 and FAK inh -3.
`COc1ccc(OC)c(NC(=O)CSc2nnc(-c3ccco3)n2-c2ccccc2)c1` gave PLK1 kinase inh -13, EphB4 ephrin blk -11, HIV Rev-RRE inh 8, DAT uptake mod -0.33, Plk1 PBD FP 1 and FAK inh -2.
Cc1ccc(-c2nnc(SCC(=O)Nc3nccs3)n2N)cc1 was read as PLK1 kinase inh 63*, EphB4 ephrin blk 5, HIV Rev-RRE inh 3, DAT uptake mod -0.098, Plk1 PBD FP -21 and FAK inh -2.
For COc1ccc(-c2cn(/N=C/c3ccc(Cl)cc3Cl)c(N)n2)cc1 the results were PLK1 kinase inh 61*, EphB4 ephrin blk 3, HIV Rev-RRE inh 19, DAT uptake mod 0.48, Plk1 PBD FP -20 and FAK inh 1.
O=C(CCS(=O)(=O)Cc1ccc(Cl)cc1)NCCCN1CCOCC1 was read as PLK1 kinase inh -17, EphB4 ephrin blk -3, HIV Rev-RRE inh 8, DAT uptake mod 0.14, Plk1 PBD FP 27 and FAK inh -1.
COc1ccc([C@H]2[C@@H]3C=CCC[C@@]3(C)C(=O)N2Cc2ccccc2)cc1Cl was read as DAT uptake mod -0.31.
`C=CCOC(=O)C1=C[C@@H](c2coc3ccccc3c2=O)C[C@@H](OCCCCO)O1` gave DAT uptake mod 2.8*.
`COc1ccc(-c2nnc(COc3ccc4ccccc4c3)o2)cc1OC` gave PLK1 kinase inh -5, EphB4 ephrin blk 3, HIV Rev-RRE inh 2, DAT uptake mod 2.9*, Plk1 PBD FP -7 and FAK inh 0.
For Cc1ccc(OCC(=O)Nc2nnn(C)n2)c(C)c1 the results were PLK1 kinase inh -2, EphB4 ephrin blk 1, HIV Rev-RRE inh 11, DAT uptake mod -2.6*, Plk1 PBD FP 8 and FAK inh 6.
For CSc1nsc(/C=C/Nc2ccc(Cl)cc2)c1C#N the results were PLK1 kinase inh 2, EphB4 ephrin blk 4, HIV Rev-RRE inh 42*, DAT uptake mod 2.6*, Plk1 PBD FP 6 and FAK inh 5.
Screening Cc1ccc2cc(/C=C3\N=C(c4ccccc4)OC3=O)c(N3CCOCC3)nc2c1 returned PLK1 kinase inh -15, EphB4 ephrin blk -1, HIV Rev-RRE inh 39*, DAT uptake mod 0.6, Plk1 PBD FP -21 and FAK inh -3.
For CCCN1C(=O)/C(=C/c2ccc(C)s2)SC1=Nc1ccc(OC)cc1 the results were PLK1 kinase inh -5, EphB4 ephrin blk -2, HIV Rev-RRE inh 9, DAT uptake mod 0.095, Plk1 PBD FP 13 and FAK inh -2.
For Cc1cc2ncn(C(=O)c3c(-c4c(Cl)cccc4Cl)noc3C)c2cc1C the results were PLK1 kinase inh -12, EphB4 ephrin blk 8, HIV Rev-RRE inh 11, DAT uptake mod 0.15, Plk1 PBD FP 24 and FAK inh 5.
`COc1cccc(-c2cc(C(F)(F)F)nc(N3CCC(C)CC3)n2)c1` gave PLK1 kinase inh -13, EphB4 ephrin blk 1, HIV Rev-RRE inh 41*, DAT uptake mod -0.097, Plk1 PBD FP 0 and FAK inh 2.
Screening NNC(=O)c1nnn(-c2nonc2N)c1-c1cccs1 returned PLK1 kinase inh -3, EphB4 ephrin blk -5, HIV Rev-RRE inh 0, DAT uptake mod -0.0091, Plk1 PBD FP 8 and FAK inh -3.
`COc1ccc(OC)c(NC(=O)CSc2nnnn2-c2ccc3c(c2)OCO3)c1` gave PLK1 kinase inh -12, EphB4 ephrin blk -2, HIV Rev-RRE inh 2, DAT uptake mod -3.5*, Plk1 PBD FP 4 and FAK inh 4.
